The source made the active and inactive calls.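 How the source made its calls, unless noted: active means a full or partial loss of lipid-probe fluorescence in the fish gall bladder, intestine or both, judged by eye; inactive means no fluorescence loss, or compound toxic to the fish.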
Tests used:
[1] = inhibitors of TNFa-induced NFkB p65 translocation, primary screen, imaging, HUVEC, MLSMR starter and 10KST1 sets (AID 438;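 active means inhibition above 20% together with a positive visual image hit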;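 further: compound added about 3h40 before a 20 min TNFalpha stimulation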;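 on inhibition: signal is the nuclear over cytoplasmic p65 intensity ratio per well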); details: HUVEC TNFa-induced p65 nuclear translocation; cell count: measured here: nuclei count (cytotoxicity indicator), at 2.08 µM; inhibition: at 2 µM, stronger effect = higher value, 0% TNFa-plus-vehicle, 100% no-TNFa wells
[2] = endothelial E-selectin expression blockers – imaging, HUVEC, immunofluorescence, MLSMR starter and 10KST1 sets, primary screen (AID 487;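 active means visually confirmed hit in the image check and inhibition above 20%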;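 on inhibition: signal is fraction of cell area covered by stained E-selectin grains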;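 on nuclei count: 100% = median nuclei count of all wells on the same plate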); details: HUVEC TNFalpha-induced E-selectin immunofluorescence imaging, at 2 µM; inhibition: stronger effect = higher value; nuclei count: measured here: cell number, toxicity
[3] = Primary imaging screen for DUSP6 inhibitors that restore phospho-Erk in transfected HeLa cells, chemical complementation (AID 609;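 active means compounds giving at least 50% inhibition in the cell-based MKP-3 phosphatase rescue imaging test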;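 on inhibition: phospho-Erk level distribution per well compared with pooled transfected vehicle control wells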); details: HeLa MKP-3 transfected, phospho-Erk imaging KS statistic, at 10 µM, cells stimulated with TPA for 15 min
[4] = target: Dual specificity protein phosphatase 6 (Homo sapiens) (UniProt Q16828); test: as above; details: HeLa MKP-3 transfected, phospho-Erk imaging KS statistic; at 10 µM; stronger effect = higher value; cells stimulated with TPA for 15 min
Chain of Dual specificity protein phosphatase 6 (Homo sapiens) (Q16828 whole entry, looked up): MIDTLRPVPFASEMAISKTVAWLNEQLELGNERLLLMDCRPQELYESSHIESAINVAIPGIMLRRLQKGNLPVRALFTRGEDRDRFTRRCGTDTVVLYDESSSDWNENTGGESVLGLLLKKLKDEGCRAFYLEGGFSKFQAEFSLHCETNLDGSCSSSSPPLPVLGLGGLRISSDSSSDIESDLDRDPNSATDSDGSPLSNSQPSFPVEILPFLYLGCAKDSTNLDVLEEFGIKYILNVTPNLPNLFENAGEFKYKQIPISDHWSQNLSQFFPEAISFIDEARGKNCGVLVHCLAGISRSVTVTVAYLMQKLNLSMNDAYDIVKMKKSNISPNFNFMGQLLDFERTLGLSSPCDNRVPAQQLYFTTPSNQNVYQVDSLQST

[5] = target: Voltage-gated potassium channel subunit beta-2 (Rattus norvegicus) (UniProt P62483); test: inhibitors of rat Kvbeta2 reductase activity – biochemical, NADPH fluorescence, primary screen (AID 622;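 active means fluorescence slope higher than the sample average by over 3 SD, cut at about -0.22 in these data, passing the limit was not always enough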;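 further: slope of raw intensity against log time taken from 70 to 1610 s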); details: recombinant KvBeta, 4-cyanobenzaldehyde reduction, at 10 µM, stronger effect = higher value
Chain of Voltage-gated potassium channel subunit beta-2 (Rattus norvegicus) (P62483 whole entry, looked up): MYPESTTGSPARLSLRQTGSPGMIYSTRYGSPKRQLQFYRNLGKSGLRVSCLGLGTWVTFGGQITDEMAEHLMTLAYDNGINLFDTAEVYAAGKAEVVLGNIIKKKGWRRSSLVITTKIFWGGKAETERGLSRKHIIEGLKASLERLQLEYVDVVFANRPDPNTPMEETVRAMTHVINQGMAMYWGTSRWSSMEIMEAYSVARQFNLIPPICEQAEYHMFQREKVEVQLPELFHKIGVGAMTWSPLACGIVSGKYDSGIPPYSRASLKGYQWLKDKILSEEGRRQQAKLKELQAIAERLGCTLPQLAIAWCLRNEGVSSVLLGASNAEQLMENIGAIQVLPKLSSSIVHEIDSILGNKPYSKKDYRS

[6] = target: Voltage-gated potassium channel subunit beta-2 (Rattus norvegicus) (UniProt P62483); test: enhancers of rat Kvbeta2 NADPH turnover – biochemical, NADPH fluorescence, primary screen (AID 623;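 active means NADPH fluorescence slope more negative than the mean of all samples by about 3 SD, 99.7% confidence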;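 further: fluorescence intensity change per second fitted from 20 to 320 s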); details: Recombinant KvBeta, NADPH fluorescence decrease slope, 10 min; at 10 µM; stronger effect = lower value
[7] = target: Muscarinic acetylcholine receptor M4 (Homo sapiens) (UniProt P08173); test: M4-linked GIRK flux change, two-sided – cell-based, HEK293 M4/GIRK, thallium flux, BTC-AM, M4 allosteric agonist project, primary screen (AID 625;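 active means fluorescence slope after compound addition differing from the mean of all tested samples at 99.7% confidence, mostly higher but some lower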;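 further: thallium influx through GIRK channels coupled to M4 in HEK293 cells with BTC-AM dye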); details: at 10 µM, actives lie on both sides
Chain of Muscarinic acetylcholine receptor M4 (Homo sapiens) (P08173 whole entry, looked up): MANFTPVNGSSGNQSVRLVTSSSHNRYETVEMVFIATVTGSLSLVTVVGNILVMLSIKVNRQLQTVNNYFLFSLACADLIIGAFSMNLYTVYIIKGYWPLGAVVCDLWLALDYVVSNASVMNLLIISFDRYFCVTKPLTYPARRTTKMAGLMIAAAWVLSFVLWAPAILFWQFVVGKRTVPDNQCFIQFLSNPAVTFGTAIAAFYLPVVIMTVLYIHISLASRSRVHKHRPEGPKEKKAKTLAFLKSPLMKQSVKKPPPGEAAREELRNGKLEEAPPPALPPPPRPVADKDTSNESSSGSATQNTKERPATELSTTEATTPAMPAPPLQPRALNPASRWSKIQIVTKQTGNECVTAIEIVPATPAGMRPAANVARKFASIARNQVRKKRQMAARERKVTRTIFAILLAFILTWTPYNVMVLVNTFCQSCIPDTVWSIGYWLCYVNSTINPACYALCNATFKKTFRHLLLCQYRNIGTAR
How it was run: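 Material: HEK293 cells with M4 receptor and GIRK channels; Times: cells overnight at 37 °C, BTC-AM loading 1 h, reads 2 min total; Technique: kinetic BTC-AM fluorescence sampled at 1 Hz, 10 s pre-addition baseline; Read-out basis: slope over 15–24 s of trace normalized to starting intensity; Controls: carbachol positive, DMSO negative.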

[8] = inhibitors of larval lipid processing in zebrafish, primary screen, whole organism, PED6 fluorescence, gall bladder and intestine (AID 686); details: Zebrafish larvae PED6 lipid processing, fluorescence scoring; screened at 20 µM (by protocol);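 further: larvae 5 to 7 days old with five fish per well; signal comes from phospholipase A2 cleavage of quenched PED6 carried via bile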
How it was run: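 Incubation: overnight exposure of larvae to compound plus PED6 / Test system: live zebrafish larvae aged 5-7 days, whole organism / Amount: 5 larvae per well / Read-out basis: visual per-well fluorescence inhibition score / Signal: visual fluorescence microscopy scoring of gall bladder, gut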

[9] = loss of swimming-algae plug formation – whole organism, Chlamydomonas reinhardtii, WT vs cilia-less mutant, absorbance, 96-well, primary screen (AID 463189;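 active means inhibition at or above 50% relative to wild type and mutant plate controls; inactive means inhibition below 50%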;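 further: 0% = wild type cc124 cells in DMSO and 100% = ciliumless bld1 mutant cells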); details: Chlamydomonas reinhardtii gravitaxis, OD600 absorbance, 2 days; at 10 µM; stronger effect = higher value
[10] = measured here: cell density z-score
[11] = measured here: nuclear c-Myc green intensity z-score
[12] = measured here: nuclear pErk red intensity z-score, stronger effect = higher value

SMILES	cell count [1]	inhibition [1]	inhibition [2]	nuclei count [2]	z-score [3, 10]	z-score [3, 11]	z-score [3, 12]	inhibition [4]	fluorescence slope [5]	NADPH fluorescence slope [6]	fluorescence slope [7]	outcome [8]	inhibition [9]
CC(=O)[C@H]1[C@@H]2C(=O)N(c3cccc(Cl)c3)C(=O)[C@@H]2[C@H]2c3ccccc3C=CN21	652	0% (inactive)	5.3% (inactive)	144%	0.229	0.26	-0.893	-2.47% (inactive)	-0.495 (inactive)	-3.6e-05 (inactive)	0.00696 (inactive)	inactive	18.1% (inactive)
CCn1c(SCC(=O)Nc2ccccc2C(=O)OC)nnc1-c1ccc(N)cc1	653	2.4% (inactive)	7.2% (inactive)	176%	0.614	0.0177	-0.913	22.1% (inactive)	-0.46 (inactive)	-4.1e-05 (inactive)	0.00557 (inactive)	inactive	19.8% (inactive)
S=c1[nH]nc(-c2ccco2)n1C1CCCCC1	638	-2.9% (inactive)	6.6% (inactive)	143%	-0.759	-0.86	-1.13	-7.67% (inactive)	-0.495 (inactive)	-4e-05 (inactive)	0.00615 (inactive)	inactive	-19.8% (inactive)
Cc1nn(C)cc1/C=N/n1nnnc1N	680	-10.2% (inactive)	-45.8% (inactive)	155%	0.00474	-1.39	0.944	4.37% (inactive)	-0.487 (inactive)	-3.8e-05 (inactive)	0.00512 (inactive)	inactive	11.8% (inactive)
COc1cc(=O)[nH]c(=O)n1CC(=O)c1ccccc1	719	-7.7% (inactive)	-4.5% (inactive)	160%	-0.792	1.02	1.07	-2.09% (inactive)	-0.452 (inactive)	-3.7e-05 (inactive)	0.00585 (inactive)	inactive	-0.879% (inactive)
CC(O)CNc1nc2c(c(=O)n(C)c(=O)n2C)n1Cc1cccc(C(F)(F)F)c1 (stereo unspecified)	679	-9.1% (inactive)	-182% (inactive)	176%	0.999	-1.51	-1.36	11.9% (inactive)	-0.511 (inactive)	-5e-05 (inactive)	0.00932 (inactive)	inactive	4.09% (inactive)
CCOC(=O)N1CCN(c2ncnc3c2cnn3-c2ccc(OC)cc2)CC1	638	-4.6% (inactive)	-140% (inactive)	149%	0.712	-0.105	0.21	13.4% (inactive)	-0.379 (inactive)	-4.6e-05 (inactive)	0.00565 (inactive)	inactive	0.263% (inactive)
C/C(NC(=O)c1cccs1)=C1\C(=O)C[C@@H]2[C@H]1C2(C)C	562	-1.6% (inactive)	-127% (inactive)	150%	0.211	-0.0395	-0.0984	11.9% (inactive)	-0.392 (inactive)	-6e-05 (inactive)	0.00498 (inactive)	inactive	-3.09% (inactive)
CC1(C)Cc2c(sc3nc(SCC(=O)NCc4ccco4)n(-c4ccccc4)c(=O)c23)CS1	501	-2.3% (inactive)	-158% (inactive)	112%	-1.09	-0.43	0.302	1.98% (inactive)	-0.431 (inactive)	-4.8e-05 (inactive)	0.00628 (inactive)	inactive	-14.1% (inactive)
Cc1c2c([n+]3n1CCC3)CC(C)(C)CC2=O	617	10.2% (inactive)	-23.3% (inactive)	121%	-0.832	1.36	0.404	-7.67% (inactive)	-0.443 (inactive)	-3.2e-05 (inactive)	0.00512 (inactive)	inactive	-11.5% (inactive)
CCOC(=O)C1=C(N)n2c(s/c(=C\c3ccco3)c2=O)=C(C(=O)OC(C)C)C1c1ccco1 (stereo unspecified)	383	-7.4% (inactive)	-126% (inactive)	166%	0.588	-1.67	1.18	-4.59% (inactive)	-0.46 (inactive)	-7.4e-05 (inactive)	0.00444 (inactive)	inactive	27.2% (inactive)
COc1ccc(CC(=O)Nc2cccc(-c3nnc(-c4ccco4)o3)c2)cc1	671	-0.9% (inactive)	6.2% (inactive)	177%	-0.286	1.67	1.63	-15.1% (inactive)	-0.475 (inactive)	-8e-05 (inactive)	0.00587 (inactive)	inactive	0.83% (inactive)

Source: PubChem BioAssay
